Assay results published in ChEMBL document CHEMBL5649170, “Sustained microglial depletion with CSF1R inhibitor impairs parenchymal plaque development in an Alzheimer's disease model” (Nat Commun, 2019).
Activity calls are given as the source filed them. No cut-off for these calls is given here.

What was measured:
[1] = biological target: T1, Macrophage colony-stimulating factor 1 receptor (Mus musculus) (UniProt P09581); assay: In vivo inhibition of CSF1R in 5XFAD mouse assessed as reduction in plaque pathology in […] cortex at 600 ppm administered as rodent chow starting from 1.5 months and measured after 5 months by immunolabeling based confocal microscopic analysis; conditions: route po, time 3.5 months
T1 sequence (whole entry): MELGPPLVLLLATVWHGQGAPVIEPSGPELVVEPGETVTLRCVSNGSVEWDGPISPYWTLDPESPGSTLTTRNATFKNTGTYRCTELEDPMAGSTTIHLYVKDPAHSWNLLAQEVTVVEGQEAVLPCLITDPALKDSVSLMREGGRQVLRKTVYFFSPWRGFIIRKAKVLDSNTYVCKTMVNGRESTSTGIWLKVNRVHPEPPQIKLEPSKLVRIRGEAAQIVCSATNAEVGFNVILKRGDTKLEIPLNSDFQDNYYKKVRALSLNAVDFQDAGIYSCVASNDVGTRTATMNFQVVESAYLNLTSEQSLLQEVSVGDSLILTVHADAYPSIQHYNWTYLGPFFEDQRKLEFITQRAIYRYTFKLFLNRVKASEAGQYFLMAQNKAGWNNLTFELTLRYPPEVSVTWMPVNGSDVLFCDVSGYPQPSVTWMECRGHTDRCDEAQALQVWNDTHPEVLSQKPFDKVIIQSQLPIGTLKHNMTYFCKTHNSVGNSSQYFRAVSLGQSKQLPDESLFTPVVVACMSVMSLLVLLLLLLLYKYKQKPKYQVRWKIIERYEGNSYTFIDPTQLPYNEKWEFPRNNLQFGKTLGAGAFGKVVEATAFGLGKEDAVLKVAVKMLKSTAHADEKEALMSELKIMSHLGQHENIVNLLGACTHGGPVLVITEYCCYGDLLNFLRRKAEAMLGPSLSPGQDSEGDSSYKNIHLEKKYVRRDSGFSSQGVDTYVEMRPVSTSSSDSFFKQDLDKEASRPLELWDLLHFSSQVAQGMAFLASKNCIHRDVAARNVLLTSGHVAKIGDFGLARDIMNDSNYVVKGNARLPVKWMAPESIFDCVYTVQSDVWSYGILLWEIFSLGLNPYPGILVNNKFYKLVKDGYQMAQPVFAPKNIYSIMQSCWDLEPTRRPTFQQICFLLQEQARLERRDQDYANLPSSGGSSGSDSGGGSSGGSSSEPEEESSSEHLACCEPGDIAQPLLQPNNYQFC

Mus musculus [2] = assay: Prevention of Itgam gene upregulation in 5XFAD mouse hippocampus at 1200 ppm administered as rodent chow starting from 1.5 months and measured after 7 months by Nanostring analysis; format: functional, tissue-based; conditions: route po, time 5.5 months
[3] = Effect on Cst7 gene expression in 5XFAD mouse hippocampus at 1200 ppm administered as rodent chow starting from 1.5 months and measured after 7 months by RNA-Seq analysis (reference value: 14.615 to 34.909 RPKM); format: functional; conditions: route po, time 5.5 months, 4015 h
[4] = Effect on Ctsz gene expression in wild type mouse thalamus at 1200 ppm administered as rodent chow starting from 1.5 months and measured after 7 months by RNA-Seq analysis (reference value: 13.234 to 17.920 RPKM); format: functional; conditions: route po, time 5.5 months, 4015 h
Mus musculus [5] = assay: Antialzheimer activity in 5XFAD mouse assessed as percent change in claudin-5 intensity of thalamus at 1200 ppm administered as rodent chow starting from 1.5 months and measured after 4 months by immunolabeling analysis relative to control; format: functional; conditions: route po, time 2.5 months, 1825 h
[6] = Effect on Kcnq3 gene expression in wildtype mouse hippocampus assessed as percent change in Reads Per kilo base per Million mapped reads at 1200 ppm administered as rodent chow starting from 1.5 months and measured after 7 months by RNA-Seq analysis (reference value: 77.761 to 119.973 %); format: functional; conditions: route po, time 5.5 months, 4015 h
[7] = biological target: Calcium/calmodulin-dependent protein kinase type IV (Homo sapiens, UniProt Q16566); assay: Inhibition of CAMK4 (unknown origin)
[8] = biological target: Serine/threonine-protein kinase 25 (Homo sapiens, UniProt O00506); assay: Inhibition of STK25 (unknown origin)
[9] = biological target: Proto-oncogene tyrosine-protein kinase receptor Ret (Homo sapiens, UniProt P07949); assay: Inhibition of RET (unknown origin)
[10] = biological target: Casein kinase I isoform gamma-2 (Homo sapiens, UniProt P78368); assay: Inhibition of CSNK1G2 (unknown origin)
Mus musculus [11] = assay: Antialzheimer activity in 5XFAD mouse assessed as amyloidbeta42 level in detergent insoluble cortex fraction measured per microgram protein at 1200 ppm administered as rodent chow starting from 1.5 months and measured after 4 months by ELISA (reference value: 184693 to 3485624 pg); format: functional; conditions: route po, time 2.5 months, 1825 h
How it was run: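 PLX5622 at 1200 ppm in chow given to 5xFAD mice from 1.5 months to 4 or 7 months of age; cortex and thalamus homogenized in TPER (detergent-soluble), pellets re-homogenized in 70% formic acid and spun 100,000 g, 1 h, 4 °C (insoluble); protein by Bradford/Lowry; Aβ species measured by Meso Scale electrochemiluminescence immunoassay, normalized to protein; n = 7–8 per group at 7 months.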

[12] = Prevention of Chrm3 gene downregulation in 5XFAD mouse hippocampus assessed as percent change in Reads Per kilo base per Million mapped reads at 1200 ppm administered as rodent chow starting from 1.5 months and measured after 7 months by RNA-Seq analysis (reference value: 46.176 to 86.158 %); format: functional; conditions: route po, time 5.5 months, 4015 h
[13] = Effect on Hexb gene expression in 5XFAD mouse hippocampus at 1200 ppm administered as rodent chow starting from 1.5 months and measured after 7 months by RNA-Seq analysis (reference value: 90.736 to 123.2 RPKM); format: functional; conditions: route po, time 5.5 months, 4015 h
Mus musculus [14] = assay: Antialzheimer activity in 5XFAD mouse assessed as microglial elimination in brain at 1200 ppm administered as rodent chow by Thio-S staining based confocal microscopic analysis; conditions: route po
[15] = Volume of distribution at steady state in dog at 1.00 mg/kg, iv administered as single dose; format: ADME, organism-based, Canis lupus familiaris; conditions: in vivo, read-out: Vdss
[16] = biological target: Inhibitor of nuclear factor kappa-B kinase subunit beta (Homo sapiens, UniProt O14920); assay: Inhibition of IKBKB (unknown origin)
[17] = Drug concentration in 5XFAD mouse brain at 1200 ppm administered as rodent chow for 10 to 24 weeks; format: ADME, tissue-based; conditions: in vivo, po, time 10-24 weeks, read-out: Ct
How it was run: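 WT or 5xFAD mice were started at 1.5 months of age on PLX5622 formulated at 1200 ppm in AIN-76A chow, with control chow as comparison. Feeding ran for 10 or 24 weeks. Terminal plasma and brain drug levels were then measured. Groups were sex-balanced and compared by two-tailed independent t-test.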

Mus musculus [18] = assay: Antialzheimer activity in wildtype mouse assessed as number of Iba positive cells per FOV in somatosensory cortex at 1200 ppm administered as rodent chow starting from 1.5 months and measured after 7 months (reference value: 371 to 472); format: functional; conditions: route po, time 5.5 months, 4015 h
[19] = biological target: Mitogen-activated protein kinase 1 (Homo sapiens, UniProt P28482); assay: Inhibition of MAPK1 (unknown origin)
Mitogen-activated protein kinase 1, sequence (P28482 whole entry): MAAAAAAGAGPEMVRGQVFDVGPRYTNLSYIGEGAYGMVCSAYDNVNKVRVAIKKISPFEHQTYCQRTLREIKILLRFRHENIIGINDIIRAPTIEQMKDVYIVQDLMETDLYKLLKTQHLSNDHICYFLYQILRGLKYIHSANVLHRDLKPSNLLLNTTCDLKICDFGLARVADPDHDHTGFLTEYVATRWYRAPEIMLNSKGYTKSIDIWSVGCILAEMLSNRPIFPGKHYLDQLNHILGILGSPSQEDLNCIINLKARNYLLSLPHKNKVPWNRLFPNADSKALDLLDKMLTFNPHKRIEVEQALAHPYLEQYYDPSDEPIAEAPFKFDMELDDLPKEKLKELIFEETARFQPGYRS

Proto-oncogene tyrosine-protein kinase receptor Ret, sequence (P07949 whole entry, canonical isoform): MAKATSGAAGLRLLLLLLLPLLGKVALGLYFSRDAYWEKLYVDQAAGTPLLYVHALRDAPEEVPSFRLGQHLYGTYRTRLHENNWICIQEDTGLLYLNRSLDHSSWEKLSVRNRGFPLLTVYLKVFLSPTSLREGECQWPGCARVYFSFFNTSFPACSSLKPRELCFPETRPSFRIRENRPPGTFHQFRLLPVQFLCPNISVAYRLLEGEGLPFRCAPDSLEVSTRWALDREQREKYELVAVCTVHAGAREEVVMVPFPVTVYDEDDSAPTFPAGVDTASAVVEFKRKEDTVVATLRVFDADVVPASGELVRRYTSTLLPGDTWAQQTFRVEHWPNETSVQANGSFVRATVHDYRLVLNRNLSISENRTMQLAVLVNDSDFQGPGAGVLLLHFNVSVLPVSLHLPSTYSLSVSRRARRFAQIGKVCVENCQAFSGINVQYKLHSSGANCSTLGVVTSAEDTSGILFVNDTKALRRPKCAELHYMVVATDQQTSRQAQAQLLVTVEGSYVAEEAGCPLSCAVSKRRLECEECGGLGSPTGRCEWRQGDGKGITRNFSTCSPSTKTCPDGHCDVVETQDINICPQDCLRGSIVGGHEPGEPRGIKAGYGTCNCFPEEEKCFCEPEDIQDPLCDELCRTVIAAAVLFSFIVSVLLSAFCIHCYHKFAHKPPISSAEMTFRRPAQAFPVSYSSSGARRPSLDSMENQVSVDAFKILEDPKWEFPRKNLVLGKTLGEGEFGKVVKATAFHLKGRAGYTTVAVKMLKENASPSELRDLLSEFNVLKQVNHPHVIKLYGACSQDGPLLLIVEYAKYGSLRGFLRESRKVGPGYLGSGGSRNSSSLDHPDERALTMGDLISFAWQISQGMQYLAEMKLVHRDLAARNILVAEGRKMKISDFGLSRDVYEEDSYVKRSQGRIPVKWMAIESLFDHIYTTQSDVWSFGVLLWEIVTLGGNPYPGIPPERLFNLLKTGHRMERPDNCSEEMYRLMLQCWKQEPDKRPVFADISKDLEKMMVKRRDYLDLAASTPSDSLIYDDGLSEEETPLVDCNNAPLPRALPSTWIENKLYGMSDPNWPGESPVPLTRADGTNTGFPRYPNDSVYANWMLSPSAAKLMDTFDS
Casein kinase I isoform gamma-2, sequence (P78368 whole entry, canonical isoform): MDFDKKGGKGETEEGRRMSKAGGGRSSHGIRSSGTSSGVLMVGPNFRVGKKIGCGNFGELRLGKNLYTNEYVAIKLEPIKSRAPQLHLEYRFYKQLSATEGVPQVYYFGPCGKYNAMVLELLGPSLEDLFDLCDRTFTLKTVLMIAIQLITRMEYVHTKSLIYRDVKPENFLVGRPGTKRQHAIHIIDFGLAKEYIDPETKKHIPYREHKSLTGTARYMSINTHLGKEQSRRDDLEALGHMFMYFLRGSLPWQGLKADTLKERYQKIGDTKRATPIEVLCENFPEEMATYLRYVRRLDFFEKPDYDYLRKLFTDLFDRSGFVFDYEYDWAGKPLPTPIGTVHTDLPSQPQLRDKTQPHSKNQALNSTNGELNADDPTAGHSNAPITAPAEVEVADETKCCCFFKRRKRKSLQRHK
Serine/threonine-protein kinase 25, sequence (O00506 whole entry): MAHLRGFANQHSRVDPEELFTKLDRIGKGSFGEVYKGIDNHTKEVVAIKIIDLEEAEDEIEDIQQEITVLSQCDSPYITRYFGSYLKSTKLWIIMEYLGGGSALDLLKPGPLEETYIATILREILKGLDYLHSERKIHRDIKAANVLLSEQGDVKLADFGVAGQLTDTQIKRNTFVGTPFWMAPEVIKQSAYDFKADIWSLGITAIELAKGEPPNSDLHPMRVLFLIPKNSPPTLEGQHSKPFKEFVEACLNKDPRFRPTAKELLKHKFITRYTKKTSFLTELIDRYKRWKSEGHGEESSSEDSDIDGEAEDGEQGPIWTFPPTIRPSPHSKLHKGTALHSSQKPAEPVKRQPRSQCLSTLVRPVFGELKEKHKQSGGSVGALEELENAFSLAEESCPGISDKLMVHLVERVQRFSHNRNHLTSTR
Inhibitor of nuclear factor kappa-B kinase subunit beta, sequence (O14920 whole entry): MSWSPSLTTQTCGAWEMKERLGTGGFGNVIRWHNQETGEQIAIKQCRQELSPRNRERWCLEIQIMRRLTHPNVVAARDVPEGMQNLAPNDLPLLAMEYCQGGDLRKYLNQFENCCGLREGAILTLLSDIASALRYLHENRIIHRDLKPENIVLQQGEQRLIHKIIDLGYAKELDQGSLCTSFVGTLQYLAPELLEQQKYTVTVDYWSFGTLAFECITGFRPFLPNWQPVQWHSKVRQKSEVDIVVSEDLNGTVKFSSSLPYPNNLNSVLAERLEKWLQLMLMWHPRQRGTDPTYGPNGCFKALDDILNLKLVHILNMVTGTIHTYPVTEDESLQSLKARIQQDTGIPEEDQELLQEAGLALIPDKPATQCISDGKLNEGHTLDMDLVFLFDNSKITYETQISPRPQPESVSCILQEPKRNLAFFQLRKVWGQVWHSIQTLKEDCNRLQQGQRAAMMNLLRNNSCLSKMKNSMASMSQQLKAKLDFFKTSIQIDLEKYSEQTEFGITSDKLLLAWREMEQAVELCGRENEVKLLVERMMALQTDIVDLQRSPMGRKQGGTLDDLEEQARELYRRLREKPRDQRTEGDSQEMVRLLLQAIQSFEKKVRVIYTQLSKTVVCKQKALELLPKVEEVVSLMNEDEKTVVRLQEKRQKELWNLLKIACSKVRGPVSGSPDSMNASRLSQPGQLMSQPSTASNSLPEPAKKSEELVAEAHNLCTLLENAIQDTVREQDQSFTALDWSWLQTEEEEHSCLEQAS
Calcium/calmodulin-dependent protein kinase type IV, sequence (Q16566 whole entry): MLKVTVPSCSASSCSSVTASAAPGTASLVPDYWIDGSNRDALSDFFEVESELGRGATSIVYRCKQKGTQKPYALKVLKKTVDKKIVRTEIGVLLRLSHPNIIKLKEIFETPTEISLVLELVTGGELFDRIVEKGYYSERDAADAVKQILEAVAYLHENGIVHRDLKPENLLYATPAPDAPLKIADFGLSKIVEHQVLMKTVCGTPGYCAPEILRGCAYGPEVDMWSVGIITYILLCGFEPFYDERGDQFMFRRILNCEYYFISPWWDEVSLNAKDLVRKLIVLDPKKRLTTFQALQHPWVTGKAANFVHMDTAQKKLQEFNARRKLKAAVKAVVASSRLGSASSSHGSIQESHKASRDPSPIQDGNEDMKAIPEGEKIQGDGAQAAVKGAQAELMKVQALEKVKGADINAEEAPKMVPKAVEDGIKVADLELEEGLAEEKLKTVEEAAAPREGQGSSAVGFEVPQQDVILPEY

| Structure (SMILES) | inhibition [1] | Activity (Mus musculus [2]) | Activity [3] | Activity [4] | Activity (Mus musculus [5]) | Activity [6] | IC50 [7] | IC50 [8] | IC50 [9] | IC50 [10] | Activity (Mus musculus [11]) | Activity [12] | Activity [13] | Activity (Mus musculus [14]) | Vd [15] | IC50 [16] | concentration [17] | Activity (Mus musculus [18]) | IC50 [19] |
| --- | --- | --- | --- | --- | --- | --- | --- | --- | --- | --- | --- | --- | --- | --- | --- | --- | --- | --- | --- |
| FC(F)(F)c1ccc(CNc2ccc(Cc3c[nH]c4ncc(Cl)cc34)cn2)cn1 [PEXIDARTINIB] | Active | – | – | – | – | – | – | – | – | – | – | – | – | – | – | – | – | – | – |
| COc1ncc(F)cc1CNc1ccc(Cc2c[nH]c3ncc(C)cc23)c(F)n1 [PLX-5622] | – | Active | 2.289 RPKM | 11.055 RPKM | 7.551% | 52.407% | > 1000 nM | > 1000 nM | > 1000 nM | > 1000 nM | 14098.06 pg | 85.99% | 16.382 RPKM | Active | 2.3 L/kg | > 1000 nM | 3.47 µM | 1 | > 1000 nM |
